A short description of data set [1]: Selectivity index, ratio of CC50 for African green monkey Vero cells to IC50 for Leishmania donovani MHOM/IN/80/Dd8 intracellular amastigote form expressing luciferase gene infected in mouse J774A1 cells. It is filed as functional, J774.A1. In outline: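 Ratio of CC₅₀ in Vero cells (72 h MTT) to IC₅₀ against luciferase-expressing amastigotes in J774A.1 macrophages (72 h luminescence).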

Data set [2] is described as follows: Cytotoxicity against African green monkey Vero cells after 72 hrs by MTT assay. It counts as cell-based. Conditions: chlorocebus sabaeus. The essentials: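 Vero cells at 1 × 10⁵/mL exposed to seven concentrations from 400 μM at 37 °C, 5% CO₂, for 72 h. MTT (5 mg/mL) added for 2 h at 37 °C, formazan dissolved in DMSO, absorbance read at 544 nm. CC₅₀ estimated by the Huber and Koella method; at least duplicate measurements.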

For data set [3], the system named is Leishmania donovani. In words: Antileishmanial activity against intracellular amastigote form of Leishmania donovani MHOM/IN/80/Dd8 expressing luciferase gene infected in mouse J774A1 cells after 72 hrs by luminescence analysis. It is filed as functional, organism-based. Conditions: MHOM/IN/80/Dd8, J774.A1, 72 h. The essentials: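 J774A.1 macrophages (4 × 10⁴/mL, RPMI-1640 + 10% HIFBS, 37 °C, 5% CO₂), after 24 h infected with stationary-phase luciferase promastigotes (4 × 10⁵/mL). Free parasites washed off after 24 h. Compound added at up to 7 dilutions from 40 μM for 72 h. Luminescence read after Steady Glo in PBS. IC₅₀ from four-parameter Hill fit; at least duplicate measurements.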

Data set [4] has as its system Leishmania donovani. In words: Antileishmanial activity against extracellular promastigote form of Leishmania donovani MHOM/IN/80/Dd8 expressing firefly luciferase gene assessed as inhibition of parasitic multiplication at 25 uM after 96 hrs by luminescence analysis. It counts as functional. Conditions: for inhibition at 25 µM: MHOM/IN/80/Dd8, 96 h. The essentials: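 Late-log luciferase-expressing Dd8 promastigotes, 5 × 10⁵/mL in complete M-199, incubated with compound at 24 °C for 96 h. Aliquot mixed with Steady Glo and luminescence read as RLU. Inhibition of multiplication taken from luciferase signal of treated versus untreated parasites.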

Data set [5] concerns Leishmania donovani. In words: Antileishmanial activity against Leishmania donovani MHOM/IN/80/Dd8 amastigotes infected in syrian golden hamster assessed as decrease in parasite count in spleen at 30 mg/kg/day, po for 5 days measured on day 7 after last dose administration by giemsa staining. It counts as functional. Conditions: MHOM/IN/80/Dd8, Spleen. In outline: (§1)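 Golden hamsters of either sex infected intracardially with 1 × 10⁷ L. donovani Dd8 amastigotes. After 15−20 days, pretreatment spleen biopsy; animals with +1 grade infection (5−10 amastigotes/100 spleen cell nuclei) used, 5−6 per compound. Aqueous suspensions dosed IP or PO for 5−10 consecutive days starting 2 days after biopsy. Splenic biopsies on day 7 and 28 after last dose, Giemsa counts; PI = 100 − [(ANAT×100)/(INAT×TIUC)].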

Data set [6] concerns Leishmania donovani. In words: Antileishmanial activity against Leishmania donovani MHOM/IN/80/Dd8 amastigotes infected in syrian golden hamster assessed as decrease in parasite count in spleen at 30 mg/kg/day, po for 5 days measured on day 28 after last dose administration by giemsa staining. It is filed as functional. The conditions noted are these: MHOM/IN/80/Dd8, Spleen. The essentials:
as §1

For data set [7], the system named is Leishmania donovani. Description: Antileishmanial activity against Leishmania donovani MHOM/IN/80/Dd8 amastigotes infected in syrian golden hamster assessed as decrease in parasite count in spleen at 40 mg/kg/day, ip for 5 days measured on day 7 after last dose administration by giemsa staining. It is filed as functional, organism-based. In outline:
as §1

In data set [8] the test system is Leishmania donovani. In words: Antileishmanial activity against Leishmania donovani MHOM/IN/80/Dd8 amastigotes infected in syrian golden hamster assessed as decrease in parasite count in spleen at 40 mg/kg/day, ip for 5 days measured on day 28 after last dose administration by giemsa staining. It counts as functional, organism-based. In outline: as §1
Data set [9] concerns Leishmania donovani. In words: Antileishmanial activity against Leishmania donovani MHOM/IN/80/Dd8 amastigotes infected in syrian golden hamster assessed as decrease in parasite count in spleen at 50 mg/kg/day, po for 5 days measured on day 7 after last dose administration by giemsa staining. It counts as functional. The conditions noted are these: MHOM/IN/80/Dd8, Spleen. In outline: as §1

Data set [10] deals with Leishmania donovani. Description: Antileishmanial activity against Leishmania donovani MHOM/IN/80/Dd8 amastigotes infected in syrian golden hamster assessed as decrease in parasite count in spleen at 50 mg/kg/day, po for 5 days measured on day 28 after last dose administration by giemsa staining. It counts as functional. Conditions: MHOM/IN/80/Dd8, Spleen. The essentials:
as §1

Data set [11] can be described thus: Cytotoxicity against mouse J774A1 cells infected with Leishmania donovani expressing luciferase gene. It is filed as cell-based. Conditions: j774.a1.

The source made the active and inactive calls. No cut-off for these calls is given here.

With `CC(=O)N1N=C(c2ccc3c(c2O)C=CC(C)(CCC=C(C)C)O3)CC1c1cccnc1` (stereo unspecified), in data set [1], the “Ratio CC50/IC50” value was 13.8. Moreover, the 50% cytotoxic concentration (CC50) – broadly, the concentration that lowers cell viability or growth by half – at 72 h in data set [2] was found to be 88.5 µM. For the same molecule, the IC50 (in general, the concentration that inhibits the measured activity by half) in the data set with Leishmania donovani [3] was determined as 6.4 µM. Besides, in the data set with Leishmania donovani [4], the inhibition (as a rule, the share of the control response that was lost under treatment) at 25 µM was found to be 99.5%.

For `COc1ccc(/C=C/C(=O)c2ccc3c(c2O)CCC(C)(CCCC(C)C)O3)cc1` (stereo unspecified), the IC50 in the data set on Leishmania donovani [3] was above 20 µM. In addition, in the data set on Leishmania donovani [4], the inhibition at 25 µM was 62.3%.

In the data set on Leishmania donovani [3], `CC(C)=CCCC1(C)C=Cc2c(ccc(/C=C/C(=O)c3ccc(C)cc3)c2O)O1` (stereo unspecified) displayed a 50% inhibitory concentration (IC50) above 20 µM. Moreover, the inhibition at 25 µM in the data set on Leishmania donovani [4] was found to be 92.7%.

As to `CC(C)=CCCC1(C)C=Cc2c(ccc(C(=O)/C=C/c3ccc(O)c(C=O)c3)c2O)O1` (stereo unspecified), the IC50 with Leishmania donovani [3] is above 20 µM. In addition, the inhibition at 25 µM in the data set with Leishmania donovani [4] was found to be 94.6%.

Molecule `CC(C)=CCCC1(C)C=Cc2c(ccc(C(=O)/C=C/c3ccc4oc(C(=O)c5ccccc5)cc4c3)c2O)O1` (stereo unspecified) yielded an IC50 in the data set on Leishmania donovani [3] above 20 µM. Also, the inhibition at 25 µM in the data set with Leishmania donovani [4] stood at 94.4%.

For `CCCCCCCCCCCCCCCCOP(=O)([O-])OCC[N+](C)(C)C` [MILTEFOSINE], the figures for the inhibition in vivo at 30 mg/kg/day with Leishmania donovani [5] and in the data set with Leishmania donovani [6] were 98.5% and 83.2%, respectively. Besides, the inhibition at 25 µM with Leishmania donovani [4] is 100%.

For `CC(C)=CCCC1(C)C=Cc2c(ccc(C(=O)/C=C/c3cc(C=O)ccc3O)c2O)O1` (stereo unspecified), the “Ratio CC50/IC50” value in [1] is given as 5.5. In addition, the 50% cytotoxic concentration (CC50) at 72 h in [2] is 59.4 µM. In the data set with Leishmania donovani [3], this molecule had a 50% inhibitory concentration (IC50) of 10.7 µM. Moreover, in the data set with Leishmania donovani [4], the inhibition at 25 µM is 91.2%.

For the molecule sodium stibogluconate, the figures for the inhibition in the data set on Leishmania donovani [7] and in the data set with Leishmania donovani [8] were 89.5% and 72.5%, respectively. Moreover, in the data set on Leishmania donovani [4], the inhibition result is “inactive”.

Regarding `CC(C)=CCCC1(C)C=Cc2c(ccc(C(=O)/C=C/c3ccc(O)cc3)c2O)O1` (stereo unspecified) [LESPEOL], the “Ratio CC50/IC50” value in [1] is listed as 11.5. In data set [2], this molecule came in with a CC50 at 72 h of 190 µM. Inhibition in the data set on Leishmania donovani [3] was half-maximal at 16.5 µM (IC50). Further, in the data set with Leishmania donovani [4], the inhibition at 25 µM came out at 97.5%.

Turning to `COc1ccc(C(=O)c2cc3cc(/C=C/C(=O)c4ccc5c(c4O)C=CC(C)(CCC=C(C)C)O5)ccc3o2)cc1` (stereo unspecified), the IC50 with Leishmania donovani [3] was above 20 µM. For the same molecule, the inhibition at 25 µM in the data set with Leishmania donovani [4] is 92.9%.

Regarding `CC(C)=CCCC1(C)C=Cc2c(ccc(C(=O)CCc3cccnc3)c2O)O1` (stereo unspecified), the “Ratio CC50/IC50” value in data set [1] stood at 24.1. In data set [2], this molecule displayed a 50% cytotoxic concentration (CC50) at 72 h of 266 µM. This molecule also came in with a 50% inhibitory concentration (IC50) with Leishmania donovani [3] of 11 µM. Moreover, the inhibition at 25 µM in the data set with Leishmania donovani [4] came out at 98.5%.

For the molecule `CC(C)=CCCC1(C)C=Cc2c(ccc(C(=O)/C=C/c3cccnc3)c2OCCN2CCCCC2)O1` (stereo unspecified), the inhibition in vivo (as a rule, the percentage by which the read-out fell short of the control) at 50 mg/kg/day in the data set with Leishmania donovani [9] amounted to 73.2%; in the data set with Leishmania donovani [10], 50%. Further, the “Ratio CC50/IC50” value in data set [1] is listed as 38.3. The half-maximal cytotoxic concentration (CC50) at 72 h in [2] was 65.2 µM. The molecule further came in with a half-maximal inhibitory concentration (IC50) with Leishmania donovani [3] of 1.7 µM. Besides, the inhibition at 25 µM in the data set on Leishmania donovani [4] is 99.8%.

In the case of `CC(C)=CCCC1(C)C=Cc2c(ccc(C(=O)/C=C/c3cccc(-c4ncc(-c5cccc(O)c5)o4)c3)c2O)O1` (stereo unspecified), in data set [1], the “Ratio CC50/IC50” value is reported as above 68.9. The molecule also came in with a half-maximal cytotoxic concentration (CC50) at 72 h in data set [2] above 400 µM. For the same molecule, the IC50 with Leishmania donovani [3] was determined as 5.8 µM. For the same molecule, the inhibition at 25 µM with Leishmania donovani [4] worked out at 99.5%.

As for `CC(C)=CCCC1(C)C=Cc2c(ccc(C(=O)/C=C/c3ccc(OCCN4CCCCC4)cc3)c2OCCN2CCCCC2)O1` (stereo unspecified), the “Ratio CC50/IC50” value in [1] stood at 31.9. In the data set with Leishmania donovani [3], 6.3 µM corresponded to half-maximal inhibition (IC50). The inhibition at 25 µM in the data set on Leishmania donovani [4] stood at 99.9%.

Regarding `CC(C)=CCCC1(C)C=Cc2c(ccc(C(=O)/C=C/c3ccc4occc4c3)c2O)O1` (stereo unspecified), the half-inhibitory concentration (IC50) in the data set on Leishmania donovani [3] was above 20 µM. Moreover, the inhibition at 25 µM in the data set on Leishmania donovani [4] stood at 96.5%.

In the case of `CC(C)=CCCC1(C)C=Cc2c(ccc(C(=O)/C=C/c3cc4cc(C)ccc4nc3Cl)c2O)O1` (stereo unspecified), the Activity result in [11] is listed as “Toxic”. For the same molecule, the inhibition at 25 µM with Leishmania donovani [4] was determined as 100%.

In turn, `CC(C)=CCCC1(C)C=Cc2c(ccc(/C=C/C(=O)c3ccc(C)c(C)c3)c2O)O1` (stereo unspecified) had a half-maximal inhibitory concentration (IC50) with Leishmania donovani [3] above 20 µM. The inhibition at 25 µM in the data set with Leishmania donovani [4] was 93.2%.

(Values after ChEMBL document CHEMBL3259690, “Synthesis, structure-activity relationships, and biological studies of chromenochalcones as potential antileishmanial agents” (J Med Chem, 2014).)
